From ChEMBL document CHEMBL1138606, “The discovery of tropane derivatives as nociceptin receptor ligands for the management of cough and anxiety” (Bioorg Med Chem Lett, 2009)
The source made the active and inactive calls. No cut-off for these calls is given here.

Assays:
Nociceptin receptor [1] = molecular target: T1, Nociceptin receptor (Homo sapiens, UniProt P41146); assay: Displacement of [125I][Tyr14]nociceptin from human cloned NOP receptor expressed in CHO cells; assay type: cell-based
Nociceptin receptor [2] = molecular target: T1, Nociceptin receptor; assay: Agonist activity at human NOP assessed as stimulation of GDP-induced [35S]GTPgammaS binding at 10 uM; assay type: functional
How it was run: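 Functional agonism measured as enhancement of [35S]GTPγS binding in the presence of GDP, using membranes from cells transfected with the receptor. […] Values are means of 2–3 experiments.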

Mu-type opioid receptor [3] = molecular target: T2, Mu-type opioid receptor (Homo sapiens, UniProt P35372); assay: Displacement of [3H]diprenorphine from human mu opioid receptor expressed in CHO cells; assay type: cell-based
Mu-type opioid receptor [4] = molecular target: T2, Mu-type opioid receptor; assay: Agonist activity at human mu opioid assessed as stimulation of GDP-induced [35S]GTPgammaS binding; assay type: functional
How it was run: (§1)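 Functional agonism measured as enhancement of [35S]GTPγS binding in the presence of GDP, using membranes from cells transfected with the receptor. Values are means of 2–3 experiments.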

Nociceptin receptor [5] = molecular target: T1, Nociceptin receptor; assay: Agonist activity at human NOP assessed as stimulation of GDP-induced [35S]GTPgammaS binding; assay type: functional; how it was run: as §1
[6] = molecular target: T3, Nuclear receptor subfamily 1 group I member 2 (Homo sapiens, UniProt O75469); assay: Activity at human PXR assessed as induction of CYP3A4 activity in human hepatocytes at 1 uM relative to rifampicin; assay type: cell-based, Hepatocyte
T3 sequence (O75469 whole entry): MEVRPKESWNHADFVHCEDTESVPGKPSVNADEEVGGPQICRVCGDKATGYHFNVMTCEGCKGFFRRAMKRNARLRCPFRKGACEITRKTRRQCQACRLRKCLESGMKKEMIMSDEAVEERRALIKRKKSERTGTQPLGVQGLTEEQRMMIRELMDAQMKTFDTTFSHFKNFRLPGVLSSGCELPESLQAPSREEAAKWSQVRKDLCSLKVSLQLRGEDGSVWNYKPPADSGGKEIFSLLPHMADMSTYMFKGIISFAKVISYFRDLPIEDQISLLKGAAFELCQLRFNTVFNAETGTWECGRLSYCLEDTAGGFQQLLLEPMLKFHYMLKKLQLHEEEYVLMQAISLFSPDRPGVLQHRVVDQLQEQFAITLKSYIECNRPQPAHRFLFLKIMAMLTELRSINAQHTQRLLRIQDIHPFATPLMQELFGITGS

Cavia porcellus = assay: Antitussive activity against capsaicin-induced cough in po dosed Hartley guinea pig model after 2 hrs; assay type: functional
Mu-type opioid receptor [7] = molecular target: T2, Mu-type opioid receptor; assay: Binding affinity to human mu opioid assessed as stimulation of GDP-induced [35S]GTPgammaS binding at 10 uM; assay type: functional
How it was run: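 Agonist function read as enhancement of [35S]GTPγS binding to receptor-expressing membranes in the presence of GDP. Percent stimulation is given at 10 µM test compound. Values are means of at least 2–3 experiments.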

T1 sequence (P41146 whole entry): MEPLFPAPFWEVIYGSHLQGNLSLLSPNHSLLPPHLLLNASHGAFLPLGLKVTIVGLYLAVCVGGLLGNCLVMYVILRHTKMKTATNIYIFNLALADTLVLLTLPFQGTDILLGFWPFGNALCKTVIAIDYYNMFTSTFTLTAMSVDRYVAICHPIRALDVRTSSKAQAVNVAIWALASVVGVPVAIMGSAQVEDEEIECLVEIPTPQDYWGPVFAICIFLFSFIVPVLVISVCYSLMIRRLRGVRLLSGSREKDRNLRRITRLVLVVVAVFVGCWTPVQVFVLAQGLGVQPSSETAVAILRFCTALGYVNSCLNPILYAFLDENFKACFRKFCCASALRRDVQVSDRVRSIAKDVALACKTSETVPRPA
T2 sequence (P35372 whole entry): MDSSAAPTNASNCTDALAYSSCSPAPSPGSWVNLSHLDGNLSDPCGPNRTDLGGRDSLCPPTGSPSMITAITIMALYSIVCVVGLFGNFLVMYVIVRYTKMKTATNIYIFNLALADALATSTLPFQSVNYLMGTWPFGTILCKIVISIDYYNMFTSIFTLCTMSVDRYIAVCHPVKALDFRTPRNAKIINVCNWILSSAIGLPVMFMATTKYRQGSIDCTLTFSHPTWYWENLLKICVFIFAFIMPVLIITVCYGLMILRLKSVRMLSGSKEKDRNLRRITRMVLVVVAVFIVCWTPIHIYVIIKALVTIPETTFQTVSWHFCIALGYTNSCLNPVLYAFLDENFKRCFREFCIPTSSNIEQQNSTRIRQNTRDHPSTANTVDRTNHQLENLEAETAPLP

OC1(c2cccnn2)CC2CCC(C1)N2C(c1ccccc1Cl)c1ccccc1Cl (stereo in doubt; 12c)
Ki (Nociceptin receptor [1]): 3760 nM

OC1(c2ccccc2)CC2CCCC(C1)N2C(c1ccccc1)c1ccccc1 (stereo unspecified)
Activity (Nociceptin receptor [2]): 101%
Ki (Mu-type opioid receptor [3]): 514 nM
Ki (Nociceptin receptor [1]): 7.5 nM

Cc1ccc(C(c2ccccc2Cl)N2C3CCC2CC(O)(C2CCCC2)C3)c(Cl)c1 (stereo unspecified)
EC50 (Mu-type opioid receptor [4]): 709 nM
Ki (Mu-type opioid receptor [3]): 104 nM
EC50 (Nociceptin receptor [5]): 16 nM
Ki (Nociceptin receptor [1]): 1.9 nM

OC1CC2CCC(C1)N2C(c1ccccc1Cl)c1ccccc1Cl (stereo in doubt; 12a)
Ki (Nociceptin receptor [1]): 1090 nM

Cc1ccnc(C2(O)C3CCC2CN(C(c2ccccc2Cl)c2ccccc2Cl)C3)c1 (stereo unspecified)
Ki (Mu-type opioid receptor [3]): 3590 nM
Ki (Nociceptin receptor [1]): 385 nM

OC1(c2cccnc2)C2CCC1CN(C(c1ccccc1Cl)c1ccccc1Cl)C2 (stereo unspecified)
Ki (Mu-type opioid receptor [3]): 7260 nM
Ki (Nociceptin receptor [1]): 908 nM

COc1ccc(C2(C(N)=O)CC3CCC(C2)N3C(c2ccccc2Cl)c2ccccc2Cl)cc1 (stereo unspecified)
Ratio [6]: 0.06
Ki (Mu-type opioid receptor [3]): 59 nM
Ki (Nociceptin receptor [1]): 22 nM

OC1(c2ccccc2)CC2CCC(C1)N2C(c1ccccc1)c1ccccc1 (stereo unspecified)
Activity (Cavia porcellus): inactive
Ki (Mu-type opioid receptor [3]): 94 nM

FCC1(c2ccccc2)CC2CCC(C1)N2C(c1ccccc1Cl)c1ccccc1Cl (stereo unspecified)
Ki (Nociceptin receptor [1]): 3150 nM

OC1(c2cncs2)CC2CCC(C1)N2C(c1ccccc1Cl)c1ccccc1Cl (stereo in doubt; 12b)
Ki (Nociceptin receptor [1]): 3000 nM

CNC(=O)C1(c2ccccc2)CC2CCC(C1)N2C(c1ccccc1Cl)c1ccccc1Cl (stereo unspecified)
Ratio [6]: 1.29
Ki (Mu-type opioid receptor [3]): 50 nM
Ki (Nociceptin receptor [1]): 4.9 nM

CCNC(=O)C1(c2ccccc2)CC2CCC(C1)N2C(c1ccccc1Cl)c1ccccc1Cl (stereo unspecified)
Ratio [6]: 1.49
Ki (Mu-type opioid receptor [3]): 215 nM
Ki (Nociceptin receptor [1]): 7 nM

Cc1ccc(C(c2ccccc2Cl)N2C3CCC2CC(O)(C2CCNC2=O)C3)c(Cl)c1 (stereo unspecified)
Ki (Mu-type opioid receptor [3]): 781 nM
EC50 (Nociceptin receptor [5]): 48 nM
Activity (Mu-type opioid receptor [7]): 60%
Ki (Nociceptin receptor [1]): 3.6 nM

NC(=O)C1(c2ccc(Br)cc2)CC2CCC(C1)N2C(c1ccccc1Cl)c1ccccc1Cl (stereo unspecified)
Ratio [6]: 0.05
Ki (Nociceptin receptor [1]): 40 nM

COC(=O)NC1(c2ccccc2)CC2CCC(C1)N2C(c1ccccc1Cl)c1ccccc1Cl (stereo unspecified)
EC50 (Mu-type opioid receptor [4]): 782 nM
Ki (Mu-type opioid receptor [3]): 576 nM
EC50 (Nociceptin receptor [5]): 54 nM
Ki (Nociceptin receptor [1]): 6 nM

Clc1ccccc1C(c1ccccc1Cl)N1C2CCC1CC(c1ccccc1)(c1nc[nH]n1)C2 (stereo unspecified)
Ki (Mu-type opioid receptor [3]): 100 nM
Ki (Nociceptin receptor [1]): 5.3 nM

Cc1ccc(C(c2ccccc2Cl)N2C3CCC2CC(O)(C2CCCN2Cc2ccccc2)C3)c(Cl)c1 (stereo unspecified)
Ki (Mu-type opioid receptor [3]): 1550 nM
Ki (Nociceptin receptor [1]): 14 nM

COC1(c2ccccc2)CC2CCC(C1)N2C(c1ccccc1Cl)c1ccccc1Cl (stereo unspecified)
EC50 (Mu-type opioid receptor [4]): 545 nM
Ki (Mu-type opioid receptor [3]): 636 nM
EC50 (Nociceptin receptor [5]): 50 nM
Ki (Nociceptin receptor [1]): 8 nM

COc1ccc(CC2(O)CC3CCC(C2)N3C(c2ccccc2Cl)c2ccc(C)cc2Cl)nc1 (stereo unspecified)
Ki (Mu-type opioid receptor [3]): 384 nM
EC50 (Nociceptin receptor [5]): 90 nM
Activity (Mu-type opioid receptor [7]): 31%
Ki (Nociceptin receptor [1]): 13 nM

N#CC1(c2ccccc2)CC2CCC(C1)N2C(c1ccccc1Cl)c1ccccc1Cl (stereo unspecified)
Ki (Nociceptin receptor [1]): 100 nM

NC(=O)C1(c2ccc(OC(F)(F)F)cc2)CC2CCC(C1)N2C(c1ccccc1Cl)c1ccccc1Cl (stereo unspecified)
Ratio [6]: 0.1
Ki (Nociceptin receptor [1]): 285 nM

COCCNC(=O)C1(c2ccccc2)CC2CCC(C1)N2C(c1ccccc1Cl)c1ccccc1Cl (stereo unspecified)
Ratio [6]: 2.35
Ki (Mu-type opioid receptor [3]): 60 nM
Ki (Nociceptin receptor [1]): 8.2 nM

CNC(=O)NC1(c2ccccc2)CC2CCC(C1)N2C(c1ccccc1Cl)c1ccccc1Cl (stereo unspecified)
Ki (Mu-type opioid receptor [3]): 27 nM
Ki (Nociceptin receptor [1]): 2 nM
